Source: ChEMBL document CHEMBL4715806, “Asymmetric Hydroboration Approach to the Scalable Synthesis of ((1R,3S)-1-Amino-3-((R)-6-hexyl-5,6,7,8-tetrahydronaphthalen-2-yl)cyclopentyl)methanol (BMS-986104) as a Potent S1P Receptor Modulator” (J Med Chem, 2016)
pEC50, pIC50: −log10 of the molar value. Blank lines part the entries; values can stand above or below the molecule they belong to. Calls of active or inactive are those of the source. The calls are words filed in the database; no cut-off is given here.

Tests used:
[1] = molecular target: Sphingosine 1-phosphate receptor 1 (Homo sapiens, UniProt P21453); assay: Agonist activity at human S1P1 in HLE cell membranes incubated for 45 mins by scintillation counting based [35S]GTP-gamma-S binding assay; set-up: species or system Cell membrane
Chain of Sphingosine 1-phosphate receptor 1 (P21453 whole entry): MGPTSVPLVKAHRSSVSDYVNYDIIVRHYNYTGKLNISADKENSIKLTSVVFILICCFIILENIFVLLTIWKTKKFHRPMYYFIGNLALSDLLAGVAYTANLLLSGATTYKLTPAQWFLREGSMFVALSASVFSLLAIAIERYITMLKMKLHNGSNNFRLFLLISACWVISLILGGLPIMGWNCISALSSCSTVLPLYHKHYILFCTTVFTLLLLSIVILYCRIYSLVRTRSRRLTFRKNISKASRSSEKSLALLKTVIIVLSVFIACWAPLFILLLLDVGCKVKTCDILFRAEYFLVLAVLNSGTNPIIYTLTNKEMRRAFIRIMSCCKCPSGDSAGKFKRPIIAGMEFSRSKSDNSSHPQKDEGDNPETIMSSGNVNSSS

[2] = molecular target: T1, Sphingosine 1-phosphate receptor 3 (Homo sapiens, UniProt Q99500); assay: Agonist activity at human S1P3 expressed in EDG3-Ga15-bla HEK293T cells incubated for 45 mins by scintillation counting based [35S]GTP-gamma-S binding assay relative to control; assay type: cell membranes, Cell membrane
T1 sequence (Q99500 whole entry): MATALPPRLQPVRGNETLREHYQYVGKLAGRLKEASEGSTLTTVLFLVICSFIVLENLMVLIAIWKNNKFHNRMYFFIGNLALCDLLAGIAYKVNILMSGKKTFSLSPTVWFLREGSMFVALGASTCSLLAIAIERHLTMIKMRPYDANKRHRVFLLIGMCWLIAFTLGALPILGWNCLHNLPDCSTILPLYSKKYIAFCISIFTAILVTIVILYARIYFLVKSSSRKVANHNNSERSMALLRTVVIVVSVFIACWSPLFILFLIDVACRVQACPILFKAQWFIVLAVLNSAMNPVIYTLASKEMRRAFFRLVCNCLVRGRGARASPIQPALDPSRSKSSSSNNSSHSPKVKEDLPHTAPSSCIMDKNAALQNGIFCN
Procedure, shortened: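 Membranes from EDG3-Ga15-bla HEK293T cells, 3 μg protein/well, mixed with compound in 3-fold dilution series. Room temperature, 45 min. Filter capture, water washes, scintillation counting. EC50 taken at 50% of each compound's own Ymax.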

[3] = molecular target: T1, Sphingosine 1-phosphate receptor 3; assay: Antagonist activity at human S1P3 expressed in EDG3-Ga15-bla HEK293T cells incubated for 45 mins by scintillation counting based [35S]GTP-gamma-S binding assay relative to control; assay type: cell membranes, Cell membrane
Cerebellum [4] = assay: Induction of remyelination in lysophosphatidylcholine-induced demyelination in CD1 mouse organotypic cerebellar slice at 0.01 to 10 nM incubated for 7 days by immunohistochemistry based three-dimensional brain cell culture assay; assay type: functional, tissue-based; conditions: dose 0.01-10 nM, time 7.0 day
Procedure, shortened: (§1)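 Cerebellum from P1-2 CD1 mouse pups cut into 350 μm parasagittal slices. Cultured on inserts at 36–37 °C, 5% CO2, in MEM/horse serum/EBSS/glucose medium for 13 days. Demyelination with 0.5 mg/ml LPC overnight, then 24 h in medium, then 7 days of treatment. Slices immunostained for MBP and CBD and imaged by confocal at ×40. Myelination index = CBD+MBP double-stained area divided by CBD single-stained area. ANOVA with Dunnett test.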

Cerebellum [5] = assay: Induction of remyelination in lysophosphatidylcholine-induced demyelination in CD1 mouse organotypic cerebellar slice assessed as promotion of Purkinje cell axonal remyelination at 0.01 to 10 nM incubated for 7 days by immunohistochemistry based three-dimensional brain cell culture assay; assay type: functional, tissue-based; conditions: dose 0.01-10 nM, time 7.0 day; procedure, shortened: as §1
Cerebellum [6] = assay: Induction of remyelination in lysophosphatidylcholine-induced demyelination in CD1 mouse organotypic cerebellar slice assessed as myelination index level at 0.01 to 10 nM incubated for 7 days by immunohistochemistry based three-dimensional brain cell culture assay (reference value: 50%); assay type: functional; conditions: dose 0.01-10 nM, time 7 day; procedure, shortened: as §1
Mus musculus [7] = assay: Induction of lymphopenia in Balb/c mouse assessed as reduction of circulating lymphocytes at 0.5 mg/kg, po measured after 4 hrs relative to control; assay type: functional
Procedure, shortened: (§2)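 Single oral dose to Balb/c mice in PEG300 vehicle, as solution or suspension; vehicle-only group as control. Retro-orbital bleeds at 4 h and 24 h. Lymphocyte counts read on a hematology analyzer. Expressed as % reduction of circulating lymphocytes versus the vehicle group at each time. Group means, n = 3–4 per group.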

Mus musculus [8] = assay: Induction of lymphopenia in Balb/c mouse assessed as reduction of circulating lymphocytes at 30 mg/kg, po measured after 4 hrs relative to control; assay type: functional; procedure, shortened: as §2
Mus musculus [9] = assay: Induction of lymphopenia in Balb/c mouse assessed as reduction of circulating lymphocytes at 30 mg/kg, po measured after 24 hrs relative to control; assay type: functional; procedure, shortened: as §2
[10] = Drug metabolism in orally dosed Balb/c mouse assessed as phosphate metabolite to parent AUC (0-24 hrs) ratio at after 24 hrs; assay type: ADME, organism-based; conditions: in vivo, po
Mus musculus [11] = assay: Induction of lymphopenia in orally dosed Balb/c mouse assessed as reduction of circulating lymphocytes measured after 24 hrs relative to control; assay type: functional, organism-based; procedure, shortened: as §2
Mus musculus [12] = assay: Induction of lymphopenia in Balb/c mouse assessed as reduction of circulating lymphocytes at 0.5 mg/kg, po measured after 24 hrs relative to control; assay type: functional; procedure, shortened: as §2
Mus musculus [13] = assay: Induction of lymphopenia in Balb/c mouse assessed as reduction of circulating lymphocytes at 1 mg/kg, po measured after 4 hrs relative to control; assay type: functional; procedure, shortened: as §2
Mus musculus [14] = assay: Induction of lymphopenia in Balb/c mouse assessed as reduction of circulating lymphocytes at 10 mg/kg, po measured after 4 hrs relative to control; assay type: functional; procedure, shortened: as §2
Mus musculus [15] = assay: Induction of lymphopenia in Balb/c mouse assessed as reduction of circulating lymphocytes at 10 mg/kg, po measured after 24 hrs relative to control; assay type: functional; procedure, shortened: as §2
hERG (KCNH2) = hERG (KCNH2) (Homo sapiens, UniProt Q12809); assay: Inhibition of human ERG expressed in HEK293 cells assessed as inhibition of peak tail current at 0.3 uM by patch clamp analysis; assay type: cell-based; conditions: HEK293 cells expressing human ERG
Chain of hERG (KCNH2) (Q12809 whole entry): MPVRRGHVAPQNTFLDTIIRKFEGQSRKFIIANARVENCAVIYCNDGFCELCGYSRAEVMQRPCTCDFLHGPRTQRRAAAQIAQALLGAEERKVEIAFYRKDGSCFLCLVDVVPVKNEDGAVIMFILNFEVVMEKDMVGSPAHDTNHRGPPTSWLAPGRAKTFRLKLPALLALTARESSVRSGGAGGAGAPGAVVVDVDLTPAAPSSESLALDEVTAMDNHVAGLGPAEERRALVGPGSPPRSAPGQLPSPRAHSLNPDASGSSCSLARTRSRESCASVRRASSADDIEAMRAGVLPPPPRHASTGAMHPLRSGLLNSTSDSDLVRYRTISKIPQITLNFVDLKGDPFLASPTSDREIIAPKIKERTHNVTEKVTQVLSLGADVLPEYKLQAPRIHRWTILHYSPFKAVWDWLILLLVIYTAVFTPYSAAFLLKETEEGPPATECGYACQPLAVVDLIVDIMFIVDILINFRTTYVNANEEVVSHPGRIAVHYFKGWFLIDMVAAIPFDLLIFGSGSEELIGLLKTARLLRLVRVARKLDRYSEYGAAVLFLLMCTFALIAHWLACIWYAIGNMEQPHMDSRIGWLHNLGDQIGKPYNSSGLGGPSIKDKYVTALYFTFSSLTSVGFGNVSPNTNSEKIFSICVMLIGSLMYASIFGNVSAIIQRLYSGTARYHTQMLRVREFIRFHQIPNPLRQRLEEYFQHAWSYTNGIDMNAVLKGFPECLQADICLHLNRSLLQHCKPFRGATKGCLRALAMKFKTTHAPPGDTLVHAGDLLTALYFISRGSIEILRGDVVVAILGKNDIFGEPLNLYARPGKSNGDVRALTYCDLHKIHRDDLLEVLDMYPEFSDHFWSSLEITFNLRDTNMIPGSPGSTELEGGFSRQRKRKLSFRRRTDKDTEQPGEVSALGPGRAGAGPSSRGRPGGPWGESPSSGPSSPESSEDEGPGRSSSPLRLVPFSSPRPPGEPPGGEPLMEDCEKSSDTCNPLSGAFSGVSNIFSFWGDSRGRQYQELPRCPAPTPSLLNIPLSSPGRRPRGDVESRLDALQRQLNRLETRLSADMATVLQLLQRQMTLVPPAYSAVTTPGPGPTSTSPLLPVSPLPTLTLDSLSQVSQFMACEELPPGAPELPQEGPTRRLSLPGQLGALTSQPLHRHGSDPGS
Procedure, shortened: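 Whole-cell patch clamp on HEK293 cells stably expressing the cloned hERG α subunit, in aqueous buffer pH 7.4 at room temperature. Test pulses at 0.05 Hz stepped from holding to +20 mV for 2 s. Tail currents evoked by a subsequent voltage step. Inhibition measured on peak tail current.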

[16] = Inhibition of sodium channel (unknown origin) assessed as reduction in Na+ flux; set-up: species or system Homo sapiens
Cytochrome P450 3A4 = Cytochrome P450 3A4 (Homo sapiens, UniProt P08684); assay: Inhibition of CYP3A4 (unknown origin); assay type: ADME
Chain of Cytochrome P450 3A4 (P08684 whole entry): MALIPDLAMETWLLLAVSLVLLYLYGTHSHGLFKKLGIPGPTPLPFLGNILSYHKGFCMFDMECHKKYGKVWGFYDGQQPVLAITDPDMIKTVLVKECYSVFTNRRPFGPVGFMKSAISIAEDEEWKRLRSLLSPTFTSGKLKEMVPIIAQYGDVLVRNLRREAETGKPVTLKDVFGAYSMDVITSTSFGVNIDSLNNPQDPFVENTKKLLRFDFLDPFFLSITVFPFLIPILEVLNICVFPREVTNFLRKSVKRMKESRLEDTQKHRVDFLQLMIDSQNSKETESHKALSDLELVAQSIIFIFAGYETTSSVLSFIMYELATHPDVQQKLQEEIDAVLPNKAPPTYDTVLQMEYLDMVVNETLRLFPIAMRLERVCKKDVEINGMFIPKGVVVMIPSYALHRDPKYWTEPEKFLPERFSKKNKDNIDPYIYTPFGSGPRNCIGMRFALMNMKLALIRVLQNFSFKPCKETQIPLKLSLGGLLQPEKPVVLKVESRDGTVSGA

Cytochrome P450 2D6 = Cytochrome P450 2D6 (Homo sapiens, UniProt P10635); assay: Inhibition of CYP2D6 (unknown origin); assay type: ADME
Chain of Cytochrome P450 2D6 (P10635 whole entry): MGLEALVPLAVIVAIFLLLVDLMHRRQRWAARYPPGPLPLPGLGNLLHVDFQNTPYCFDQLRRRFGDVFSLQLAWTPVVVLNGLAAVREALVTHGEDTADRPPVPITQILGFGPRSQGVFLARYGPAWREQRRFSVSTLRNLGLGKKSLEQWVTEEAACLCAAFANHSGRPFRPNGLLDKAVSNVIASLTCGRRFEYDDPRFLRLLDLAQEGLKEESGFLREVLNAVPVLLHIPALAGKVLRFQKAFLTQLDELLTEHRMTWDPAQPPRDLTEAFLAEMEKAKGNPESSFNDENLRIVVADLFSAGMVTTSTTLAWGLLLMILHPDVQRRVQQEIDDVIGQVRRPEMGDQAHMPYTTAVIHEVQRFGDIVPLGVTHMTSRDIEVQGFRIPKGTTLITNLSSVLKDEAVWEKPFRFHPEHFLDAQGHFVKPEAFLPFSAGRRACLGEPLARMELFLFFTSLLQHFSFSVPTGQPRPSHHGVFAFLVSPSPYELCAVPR

Cytochrome P450 2C8 = molecular target: T2, Cytochrome P450 2C8 (Homo sapiens, UniProt P10632); assay: Inhibition of CYP2C8 (unknown origin); assay type: ADME
T2 sequence (P10632 whole entry): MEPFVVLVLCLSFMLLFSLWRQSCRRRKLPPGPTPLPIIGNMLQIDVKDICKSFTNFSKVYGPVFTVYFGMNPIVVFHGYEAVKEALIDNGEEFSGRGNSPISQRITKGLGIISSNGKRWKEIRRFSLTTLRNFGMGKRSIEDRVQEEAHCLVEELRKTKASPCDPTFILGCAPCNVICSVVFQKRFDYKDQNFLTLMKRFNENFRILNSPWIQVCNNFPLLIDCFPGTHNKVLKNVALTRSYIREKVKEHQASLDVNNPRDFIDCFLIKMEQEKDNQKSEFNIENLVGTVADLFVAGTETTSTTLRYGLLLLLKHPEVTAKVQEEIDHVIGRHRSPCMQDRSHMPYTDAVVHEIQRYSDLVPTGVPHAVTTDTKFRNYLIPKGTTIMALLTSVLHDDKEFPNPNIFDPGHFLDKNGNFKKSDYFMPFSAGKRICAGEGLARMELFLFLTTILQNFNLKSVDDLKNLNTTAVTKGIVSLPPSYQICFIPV

Cytochrome P450 2C9 = Cytochrome P450 2C9 (Homo sapiens, UniProt P11712); assay: Inhibition of CYP2C9 (unknown origin); assay type: ADME
Chain of Cytochrome P450 2C9 (P11712 whole entry): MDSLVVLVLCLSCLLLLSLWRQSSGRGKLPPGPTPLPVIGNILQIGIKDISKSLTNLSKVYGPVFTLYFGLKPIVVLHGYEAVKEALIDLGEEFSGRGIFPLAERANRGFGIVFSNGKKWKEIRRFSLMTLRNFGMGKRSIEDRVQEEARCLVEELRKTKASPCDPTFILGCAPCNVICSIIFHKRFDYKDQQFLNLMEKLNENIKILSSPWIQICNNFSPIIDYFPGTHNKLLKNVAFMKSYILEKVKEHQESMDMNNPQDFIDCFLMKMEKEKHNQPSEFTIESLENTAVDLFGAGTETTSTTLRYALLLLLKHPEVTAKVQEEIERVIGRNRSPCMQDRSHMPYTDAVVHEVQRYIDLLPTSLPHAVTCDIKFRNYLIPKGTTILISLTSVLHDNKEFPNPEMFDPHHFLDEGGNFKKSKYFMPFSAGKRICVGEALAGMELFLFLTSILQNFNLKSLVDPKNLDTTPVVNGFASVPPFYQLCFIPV

Cytochrome P450 2C19 = Cytochrome P450 2C19 (Homo sapiens, UniProt P33261); assay: Inhibition of CYP2C19 (unknown origin); assay type: ADME
Chain of Cytochrome P450 2C19 (P33261 whole entry): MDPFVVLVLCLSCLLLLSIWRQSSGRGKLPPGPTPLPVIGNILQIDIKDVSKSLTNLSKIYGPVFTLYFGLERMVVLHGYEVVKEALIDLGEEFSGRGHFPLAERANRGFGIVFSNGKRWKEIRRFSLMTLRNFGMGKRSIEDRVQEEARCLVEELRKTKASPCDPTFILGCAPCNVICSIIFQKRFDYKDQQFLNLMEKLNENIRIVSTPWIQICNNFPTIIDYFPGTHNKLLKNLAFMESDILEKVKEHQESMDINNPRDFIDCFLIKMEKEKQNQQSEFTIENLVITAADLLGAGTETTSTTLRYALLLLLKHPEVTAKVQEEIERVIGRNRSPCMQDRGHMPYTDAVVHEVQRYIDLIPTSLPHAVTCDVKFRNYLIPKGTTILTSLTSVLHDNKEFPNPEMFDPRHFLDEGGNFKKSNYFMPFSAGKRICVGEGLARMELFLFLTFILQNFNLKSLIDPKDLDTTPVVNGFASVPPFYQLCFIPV

[17] = Half life in human liver microsomes; assay type: ADME, Microsome
[18] = Half life in rat liver microsomes; assay type: ADME, Microsome
[19] = Half life in mouse liver microsomes; assay type: ADME, Microsome
[20] = Half life in monkey liver microsomes; assay type: ADME, Macaca mulatta, Microsome; conditions: rhesus monkey
[21] = Unbound fraction in human plasma; assay type: ADME, cell-free
[22] = Unbound fraction in rat plasma; assay type: ADME, cell-free
[23] = Unbound fraction in mouse plasma; assay type: ADME, cell-free
[24] = Unbound fraction in cynomolgus monkey plasma; assay type: ADME, cell-free, Macaca fascicularis
[25] = Unbound fraction in dog plasma; assay type: ADME, cell-free, Canis lupus familiaris
[26] = Half life in mouse; assay type: ADME, organism-based; conditions: in vivo
Mus musculus [27] = assay: Suppression of experimental autoimmune-encephalomyelositis in MOG peptide induced C57BL/6 mouse EAE chronic model assessed as improvement in clinical scores at 0.5 to 4 mg/kg, po dosed every other day; assay type: functional, organism-based; conditions: dose 0.5-4 mg/kg
Procedure, shortened: (§3)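 C57BL/6 female mice, 6–8 weeks, n=10 per group, immunized subcutaneously with MOG35-55 emulsified 1:1 in incomplete Freund's adjuvant plus M. tuberculosis H37RA. Oral dosing from day 1, every other day or daily as stated. Clinical scores graded up to 5 (death) and averaged per group. At termination, lumbar spinal cord taken for formalin fixation and paraffin sections stained with H&E and Luxol Fast Blue. Groups compared by one-way ANOVA with Tukey post test.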

Mus musculus [28] = assay: Suppression of experimental autoimmune-encephalomyelositis in MOG peptide induced C57BL/6 mouse EAE chronic model assessed as improvement in clinical scores at 4 mg/kg, po dosed every other day relative to control; assay type: functional; procedure, shortened: as §3
Mus musculus [29] = assay: Suppression of experimental autoimmune-encephalomyelositis in MOG peptide induced C57BL/6 mouse EAE chronic model assessed as reduction in central nervous system damage at 0.5 to 4 mg/kg, po dosed every other day by hematoxylin and eosin staining based histological analysis relative to control; assay type: functional, organism-based; conditions: dose 0.5-4 mg/kg; procedure, shortened: as §3
Mus musculus [30] = assay: Suppression of experimental autoimmune-encephalomyelositis in MOG peptide induced C57BL/6 mouse EAE chronic model assessed as improvement in clinical scores at 0.5 mg/kg, po dosed every other day relative to control; assay type: functional; procedure, shortened: as §3

- pEC50 [1]: 8.19
- pEC50 [2]: < 6.00
- pIC50 [3]: < 6.00
SMILES: CCCCCC[C@@H]1CCc2cc([C@H]3CC[C@](N)(COP(=O)(O)O)C3)ccc2C1
- Activity (Cerebellum [4]): Active
- Activity (Cerebellum [5]): Active
- Activity (Cerebellum [6]): 100%

- Ratio [10]: 0.57
SMILES: CCCCCC[C@H]1CCc2cc([C@H]3CC[C@](N)(CO)C3)ccc2C1
- inhibition in vivo at 0.5 mg/kg (Mus musculus [7]): 21%
- inhibition in vivo at 30 mg/kg (Mus musculus [8]): 66%
- inhibition in vivo at 30 mg/kg (Mus musculus [9]): 84%

- pEC50 [1]: 7.22
- pEC50 [2]: < 6.00
- pIC50 [3]: < 6.00
- pEC50 (Mus musculus [11]): 7.46
SMILES: CCCCCC[C@H]1CCc2cc([C@H]3CC[C@](N)(COP(=O)(O)O)C3)ccc2C1

- Ratio [10]: 0.51
- pIC50 [16]: < 4.10
- pIC50 (Cytochrome P450 3A4): 4.72
- pIC50 (Cytochrome P450 2D6): < 4.70
- pIC50 (Cytochrome P450 2C8): 5.30
- pIC50 (Cytochrome P450 2C9): < 4.70
- pIC50 (Cytochrome P450 2C19): < 4.70
- half-life [17]: 1.78 h
- half-life [18]: 2 h
- half-life [19]: 2 h
- half-life [20]: 2 h
- Fu [21]: < 1%
- Fu [22]: < 1%
- Fu [23]: < 1%
- Fu [24]: < 1%
- Fu [25]: < 1%
- half-life [26]: 98 h
SMILES: CCCCCC[C@@H]1CCc2cc([C@H]3CC[C@](N)(CO)C3)ccc2C1 [BMS-986104]
- inhibition in vivo at 0.5 mg/kg (Mus musculus [7]): 52%
- inhibition in vivo at 0.5 mg/kg (Mus musculus [12]): 68%
- inhibition in vivo at 30 mg/kg (Mus musculus [8]): 88%
- inhibition in vivo at 30 mg/kg (Mus musculus [9]): 90%
- Activity (Mus musculus [11]): Dose-dependent effect
- inhibition in vivo at 1 mg/kg (Mus musculus [13]): 52%
- inhibition in vivo at 10 mg/kg (Mus musculus [14]): 80%
- inhibition in vivo at 10 mg/kg (Mus musculus [15]): 90%
- inhibition at 0.3 µM (hERG (KCNH2)): 36%
- Activity (Mus musculus [27]): Dose-dependent effect
- Activity (Mus musculus [28]): 55%
- Activity (Mus musculus [29]): Active
- Activity (Mus musculus [30]): 33%
